Assay [1] addresses T1, Lethal factor (Bacillus anthracis, UniProt P15917).
T1 sequence (P15917 whole entry): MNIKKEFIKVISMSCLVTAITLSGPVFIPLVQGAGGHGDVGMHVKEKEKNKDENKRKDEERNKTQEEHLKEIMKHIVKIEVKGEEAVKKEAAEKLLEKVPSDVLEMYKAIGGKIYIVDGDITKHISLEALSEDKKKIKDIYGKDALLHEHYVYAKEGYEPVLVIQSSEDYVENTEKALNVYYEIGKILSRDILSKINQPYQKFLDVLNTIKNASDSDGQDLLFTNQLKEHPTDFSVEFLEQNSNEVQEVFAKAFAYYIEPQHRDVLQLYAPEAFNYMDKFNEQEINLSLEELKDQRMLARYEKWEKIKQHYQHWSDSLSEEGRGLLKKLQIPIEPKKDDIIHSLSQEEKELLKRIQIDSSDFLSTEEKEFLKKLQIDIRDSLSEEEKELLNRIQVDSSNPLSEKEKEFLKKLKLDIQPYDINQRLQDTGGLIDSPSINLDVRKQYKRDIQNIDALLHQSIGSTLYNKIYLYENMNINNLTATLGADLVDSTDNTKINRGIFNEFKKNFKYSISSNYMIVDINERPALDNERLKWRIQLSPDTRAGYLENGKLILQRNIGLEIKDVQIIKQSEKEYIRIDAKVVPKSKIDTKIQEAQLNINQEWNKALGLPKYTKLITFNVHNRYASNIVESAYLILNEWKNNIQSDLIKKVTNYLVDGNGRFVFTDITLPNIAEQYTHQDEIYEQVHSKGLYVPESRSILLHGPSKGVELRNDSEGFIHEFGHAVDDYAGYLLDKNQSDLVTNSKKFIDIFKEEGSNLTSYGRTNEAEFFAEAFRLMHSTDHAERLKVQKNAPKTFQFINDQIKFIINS
Description: Inhibition of Bacillus anthracis lethal factor. Put shortly:
(§1)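 FRET-based assay: LF cleaves a SNAP-derived fluorogenic peptide, and cleavage is read as a change in fluorescence.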

The target of assay [2] is T1, Lethal factor. Description: Non-competitive inhibition of Bacillus anthracis lethal factor assessed as MCA-KKVYPYPME[dnp]K amide cleavage after 30 mins by Eadie-Hofstee plot analysis.
For assay [3], the target named is T1, Lethal factor. The assay is described as follows: Non-competitive inhibition of Bacillus anthracis lethal factor using 100 uM MCA-KKVYPYPME[dnp]K amide as substrate after 30 mins by Eadie-Hofstee plot analysis.
Assay [4] addresses T1, Lethal factor. The assay is described as follows: Non-competitive inhibition of Bacillus anthracis lethal factor using 50 uM MCA-KKVYPYPME[dnp]K amide as substrate after 30 mins by Eadie-Hofstee plot analysis.
The target in assay [5] is T1, Lethal factor. Description: Non-competitive inhibition of Bacillus anthracis lethal factor using 25 uM MCA-KKVYPYPME[dnp]K amide as substrate after 30 mins by Eadie-Hofstee plot analysis.
Assay [6] has as its target T1, Lethal factor. Description: Non-competitive inhibition of Bacillus anthracis lethal factor using 12.5 uM MCA-KKVYPYPME[dnp]K amide as substrate after 30 mins by Eadie-Hofstee plot analysis.
Assay [7] concerns the target T1, Lethal factor. The assay is described as follows: Non-competitive inhibition of Bacillus anthracis lethal factor using 6.25 uM MCA-KKVYPYPME[dnp]K amide as substrate after 30 mins by Eadie-Hofstee plot analysis.
For assay [8], the target named is Matrix metalloproteinase-9 (Homo sapiens, UniProt P14780). Description: Inhibition of human MMP-9 after 60 mins by FRET assay. Put shortly:
(§2)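 MMP-1 (38 nM) or MMP-9 (13 nM) with 50 fluorogenic substrate in 50 mM MOPS pH 6.0 and 0.05% NP-40, 37 °C for 60 min (linear range 90 min). Stopped with acetic acid (0.5% final); emission at 440 nm, excitation at 340 nm.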

Another assay addresses T2, Interstitial collagenase (Homo sapiens, UniProt P03956).
T2 sequence (P03956 whole entry): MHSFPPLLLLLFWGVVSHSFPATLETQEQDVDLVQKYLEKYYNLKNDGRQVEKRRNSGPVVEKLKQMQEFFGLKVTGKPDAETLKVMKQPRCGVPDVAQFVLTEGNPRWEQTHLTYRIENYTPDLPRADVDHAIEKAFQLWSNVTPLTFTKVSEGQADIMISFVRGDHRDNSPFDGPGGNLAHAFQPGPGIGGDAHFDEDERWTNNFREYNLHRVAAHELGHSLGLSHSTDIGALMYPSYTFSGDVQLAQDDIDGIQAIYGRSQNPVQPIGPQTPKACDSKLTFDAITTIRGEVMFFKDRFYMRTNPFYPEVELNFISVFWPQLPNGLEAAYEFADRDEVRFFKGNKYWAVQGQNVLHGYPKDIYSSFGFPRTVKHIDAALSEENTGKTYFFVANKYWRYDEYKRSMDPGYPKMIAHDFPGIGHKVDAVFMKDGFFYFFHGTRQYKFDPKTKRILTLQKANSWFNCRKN
The assay is described as follows: Inhibition of human MMP-1 after 60 mins by FRET assay. Put shortly: as §2

Assay [9] concerns the target Botulinum neurotoxin type A (Clostridium botulinum, UniProt P0DPI0). The assay is described as follows: Inhibition of Clostridium bolulinum BoNT/A assessed as cleavage of MOCAc-Lys-Lys-Val-Tyr-Pro-Tyr-Pro-Met-Glu-Lys(Dnp)-NH2 after 40 mins by FRET assay. Put shortly: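 BoNT/A light chain (2 nM) in a 96-well FRET format. Reactions were stopped with acetic acid to 0.5% and cleaved-substrate fluorescence read at 485 nm with excitation at 398 nm. The same format served for IC50 and mechanism kinetics.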

The target in assay [10] is T1, Lethal factor. The assay is described as follows: Non-competitive inhibition of Bacillus anthracis lethal factor using 3.12 uM MCA-KKVYPYPME[dnp]K amide as substrate after 30 mins by Eadie-Hofstee plot analysis.
Assay [11] deals with T1, Lethal factor. The assay is described as follows: Inhibition of Bacillus anthracis lethal factor assessed as MCA-KKVYPYPME[dnp]K amide cleavage after 30 mins by fluorescence plate reader analysis.
For assay [12], the target named is T1, Lethal factor. The assay is described as follows: Inhibition of Bacillus anthracis lethal factor by fluorescence assay. Put shortly:
as §1

For assay [13], the target named is T1, Lethal factor.

pIC50, pKi: −log10 of the molar value.

Matrix metalloproteinase-9, sequence (P14780 whole entry): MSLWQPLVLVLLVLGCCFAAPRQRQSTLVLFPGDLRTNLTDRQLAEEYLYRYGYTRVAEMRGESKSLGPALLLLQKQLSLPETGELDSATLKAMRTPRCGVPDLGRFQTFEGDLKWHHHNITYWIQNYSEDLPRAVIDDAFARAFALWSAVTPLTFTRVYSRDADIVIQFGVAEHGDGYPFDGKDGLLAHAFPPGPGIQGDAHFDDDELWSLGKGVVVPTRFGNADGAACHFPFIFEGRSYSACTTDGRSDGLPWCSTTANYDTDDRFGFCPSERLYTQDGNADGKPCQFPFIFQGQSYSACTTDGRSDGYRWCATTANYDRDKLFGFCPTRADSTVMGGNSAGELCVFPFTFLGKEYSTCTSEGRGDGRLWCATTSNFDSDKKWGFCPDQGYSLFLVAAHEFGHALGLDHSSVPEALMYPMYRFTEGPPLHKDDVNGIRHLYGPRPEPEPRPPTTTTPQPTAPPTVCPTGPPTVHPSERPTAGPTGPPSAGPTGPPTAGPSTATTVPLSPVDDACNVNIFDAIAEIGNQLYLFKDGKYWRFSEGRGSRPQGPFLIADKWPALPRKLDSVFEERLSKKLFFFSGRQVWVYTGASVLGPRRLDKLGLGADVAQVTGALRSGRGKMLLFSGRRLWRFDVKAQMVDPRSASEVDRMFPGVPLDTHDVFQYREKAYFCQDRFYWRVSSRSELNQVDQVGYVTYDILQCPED
Botulinum neurotoxin type A, sequence (P0DPI0 2-448 limits assumed): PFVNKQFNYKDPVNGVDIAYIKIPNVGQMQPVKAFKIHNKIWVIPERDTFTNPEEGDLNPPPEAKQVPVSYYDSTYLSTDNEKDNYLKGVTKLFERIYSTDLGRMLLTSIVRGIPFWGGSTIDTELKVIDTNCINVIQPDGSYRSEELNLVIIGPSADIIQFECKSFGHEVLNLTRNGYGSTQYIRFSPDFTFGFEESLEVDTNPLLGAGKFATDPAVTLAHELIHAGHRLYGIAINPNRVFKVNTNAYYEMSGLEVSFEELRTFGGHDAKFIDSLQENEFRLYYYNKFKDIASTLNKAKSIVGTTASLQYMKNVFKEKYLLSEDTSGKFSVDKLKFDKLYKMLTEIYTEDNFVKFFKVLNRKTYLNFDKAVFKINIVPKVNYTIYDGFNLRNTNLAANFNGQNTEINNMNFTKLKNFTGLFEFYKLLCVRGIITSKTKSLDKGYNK

The term pIC50 denotes the negative decadic logarithm of the IC50, by convention in mol/L. In turn, `Cc1cc(=S)c(O)c(C(=S)NCc2ccc(-c3ccccc3)cc2)o1` gave a pIC50 against Lethal factor [1] of 4.85.
As a reminder, the pKi is the negative decadic logarithm of the Ki, by convention in mol/L. For the compound `COc1ccccc1CCC(=O)Nc1ccc2nc(C)cc(N)c2c1`, the negative logarithm of the Ki (pKi) at Lethal factor [2] was 5.54; at Lethal factor [10], 6.32. Further, the negative logarithm of the IC50 (pIC50) on Lethal factor [3] was 5.91; at Lethal factor [4], 5.96; on Lethal factor [5] it was 6.02; on Lethal factor [6], 6.08; at Lethal factor [7] it was 6.14; in [8], under 4.00. Further, the negative logarithm of the IC50 (pIC50) against Interstitial collagenase was under 4.00; in [9], under 4.00; on Lethal factor [11], 5.52.
`Cc1cc(N)c2cc(NC(=O)Nc3ccc4nc(C)cc(N)c4c3)ccc2n1` [AMINOQUINURIDE]: the pIC50 in assay [8] is 4.00; on Interstitial collagenase it was 4.51; in [9], 5.14; at Lethal factor [11] it was 5.49.
The compound `O=c1oc2c(O)c(O)ccc2c2c1CCC2` had a pKi at Lethal factor [12] of 6.24.
As to `Cc1cc(N)c2cc(NC(=O)c3cccc(-c4ccc5ncccc5c4)c3)ccc2n1`, the pIC50 was under 4.00 in assay [8], under 4.00 against Interstitial collagenase, 4.59 in assay [9] and 5.34 on Lethal factor [11].
As for `Cc1cc(N)c2cc(NC(=O)COc3ccc(OCc4ccccc4)cc3)ccc2n1`, the pIC50 is under 4.00 in assay [8], under 4.00 on Interstitial collagenase, under 4.00 in assay [9] and 4.48 on Lethal factor [11].
For the compound `COc1ccccc1/C=C/C(=O)Nc1ccc2nc(C)cc(N)c2c1`, the negative-log IC50 (pIC50) was under 4.00 in assay [8], under 4.00 against Interstitial collagenase, under 4.00 in assay [9] and 4.34 at Lethal factor [11].
On to `Cc1cc(S(=O)(=O)N[C@@H](C(=O)NO)C2CCOCC2)ccc1F`, for which the pKi on Lethal factor [13] was 7.62.
In the case of `Cc1cc(N)c2cc(NC(=O)c3ccc(-c4ccc5ncccc5c4)cc3)ccc2n1`, the values for the pKi on Lethal factor [2] and at Lethal factor [10] were 5.94 and 5.90, respectively. For the same compound, the pIC50 on Lethal factor [3] was 5.96; on Lethal factor [4], 5.94; on Lethal factor [5] it was 5.91; at Lethal factor [6], 5.90; at Lethal factor [7], 5.90; in [8], 5.77. For the same compound, the pIC50 was under 4.00 against Interstitial collagenase, 4.42 in assay [9] and 5.80 on Lethal factor [11].
On to `Cc1cc(N)c2cc(NC(=O)c3cccc(-c4cccc5ncccc45)c3)ccc2n1`, for which the pIC50 in assay [8] is 4.30; against Interstitial collagenase it was 4.19; in [9], 4.17; at Lethal factor [11], 4.48.
Consider `CNC(=O)[C@@H](CCc1ccccc1)NC(=O)[C@@H](CC(=O)NO)CC(C)C`, for which the pIC50 at Lethal factor [1] was 5.15.
Compound `O=C(N/N=C/c1cc([N+](=O)[O-])ccc1O)c1ccc(O)c(O)c1` had a pKi on Lethal factor [1] of 5.96.
For `Cc1cc(N)c2cc(NC(=O)c3cccc(-c4cccc5cccnc45)c3)ccc2n1`, the pIC50 in assay [8] was under 4.00; at Interstitial collagenase it was under 4.00; in assay [9] it was 4.10; on Lethal factor [11], 4.44.
With `COc1ncccc1CCC(=O)Nc1ccc2nc(C)cc(N)c2c1`, the negative logarithm of the IC50 (pIC50) is under 4.00 in assay [8], under 4.00 on Interstitial collagenase, under 4.00 in assay [9] and 4.39 on Lethal factor [11].
